Measurements pooled from the literature.
Cell line: PC-3
Read-out: cell growth or viability

SMILES	assay	conditions	inhibition
O=C(Nc1cccc(-c2ccco2)c1)C1CCCN(C(=O)c2cc(C(F)(F)F)cc(C(F)(F)F)c2)C1 (stereo not drawn)	WST-1	100 µM	0%
COc1cc(CNC(=O)CCCC/C=C/C(C)C)ccc1O	SRB	10 µM	19%
COC(=O)c1cc(-c2cccc(NC(=O)C3CCCN(C(=O)c4cc(C(F)(F)F)cc(C(F)(F)F)c4)C3)c2)co1 (stereo not drawn)	WST-1	100 µM	0%
COc1ccccc1/C=C/C(=O)c1ccc(OC)c(S(N)(=O)=O)c1	SRB	10 µM	52%
O=C(CN1C(=O)/C(=C/c2ccccc2)SC1=S)Nc1ccccc1	MTT	10 µM	43.8%
O=C1Nc2ccccc2C1=NNc1nnc2n1N=C(c1ccccc1)CS2	SRB	10 µM	20%
COc1ccc(C(=O)/C=C/c2cccc(Br)c2)cc1S(N)(=O)=O	SRB	10 µM	135%
O=C(CN1C(=O)/C(=C/C2CC2)SC1=S)Nc1ccccc1	MTT	10 µM	24.1%
COc1ccc(C(=O)/C=C/c2cc3c(cc2Br)OCO3)cc1S(N)(=O)=O	SRB	10 µM	98%
CC(=O)c1cccc(NC(=O)C2CCCN(C(=O)c3cc(C(F)(F)F)cc(C(F)(F)F)c3)C2)c1 (stereo not drawn)	WST-1	100 µM	0%
O=C(CN1C(=O)/C(=C/c2ccc(Cl)cc2)SC1=S)Nc1ccccc1	MTT	10 µM	32.3%
O=C(Nc1cccc(Cc2ccccc2)c1)C1CCCN(C(=O)c2cc(C(F)(F)F)cc(C(F)(F)F)c2)C1 (stereo not drawn)	WST-1	100 µM	0%
COc1ccc(C(=O)/C=C/c2c(F)cccc2Cl)cc1S(N)(=O)=O	SRB	10 µM	81%
O=C(CN1C(=O)/C(=C/c2ccc([N+](=O)[O-])cc2)SC1=S)Nc1ccccc1	MTT	10 µM	16.6%
CCc1cccc(NC(=O)C2CCCN(C(=O)c3cc(C(F)(F)F)cc(C(F)(F)F)c3)C2)c1 (stereo not drawn)	WST-1	100 µM	0%
